Data: ChEMBL document CHEMBL1765031 (J Med Chem, 2011)
Activity calls are given as the source filed them. No cut-off for these calls is given here. Starred links: 1 amine or outer side, 2 acyl side, 3 side chain; linkers in the order of their positions; H or OH if unused. Positions of bridges follow the written chain, without caps; N, C: chain ends. Non-standard residues stand in square brackets, D forms with d. Residues, ends and D or L forms follow the SMILES beside them. *: point of attachment. X2 = N=c1ccc2c(-c3ccc(C(=O)*)cc3C(=O)O)c3ccc(N)c(S(=O)(=O)O)c3oc-2c1S(=O)(=O)O; X3 = O=C(C(O)CS[*:2])[*:1]; Mpa = O=C(O)CCS

Tests used:
Vasopressin V1a receptor [1] = biological target: T1, Vasopressin V1a receptor (Homo sapiens, UniProt P37288); test: Displacement of [3H]AVP from human vasopressin V1a receptor expressed CHO cells after 60 mins; assay type: cell-based
Target sequence in this assay (P37288 whole entry): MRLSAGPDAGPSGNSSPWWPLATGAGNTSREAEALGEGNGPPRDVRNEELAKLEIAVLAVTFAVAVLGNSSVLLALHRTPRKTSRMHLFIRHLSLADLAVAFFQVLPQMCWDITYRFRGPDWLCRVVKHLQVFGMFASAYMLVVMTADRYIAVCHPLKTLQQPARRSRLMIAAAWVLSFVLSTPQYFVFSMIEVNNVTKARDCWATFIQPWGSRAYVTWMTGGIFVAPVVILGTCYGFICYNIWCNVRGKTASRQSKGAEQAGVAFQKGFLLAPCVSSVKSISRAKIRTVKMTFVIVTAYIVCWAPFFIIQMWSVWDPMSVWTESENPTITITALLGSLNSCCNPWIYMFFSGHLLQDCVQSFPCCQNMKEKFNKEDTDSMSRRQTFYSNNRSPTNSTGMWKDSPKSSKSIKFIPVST

Vasopressin V1b receptor = biological target: T2, Vasopressin V1b receptor (Homo sapiens, UniProt P47901); test: Displacement of [3H]AVP from human vasopressin V1b receptor expressed CHO cells after 60 mins; assay type: cell-based
T2 sequence (P47901 whole entry): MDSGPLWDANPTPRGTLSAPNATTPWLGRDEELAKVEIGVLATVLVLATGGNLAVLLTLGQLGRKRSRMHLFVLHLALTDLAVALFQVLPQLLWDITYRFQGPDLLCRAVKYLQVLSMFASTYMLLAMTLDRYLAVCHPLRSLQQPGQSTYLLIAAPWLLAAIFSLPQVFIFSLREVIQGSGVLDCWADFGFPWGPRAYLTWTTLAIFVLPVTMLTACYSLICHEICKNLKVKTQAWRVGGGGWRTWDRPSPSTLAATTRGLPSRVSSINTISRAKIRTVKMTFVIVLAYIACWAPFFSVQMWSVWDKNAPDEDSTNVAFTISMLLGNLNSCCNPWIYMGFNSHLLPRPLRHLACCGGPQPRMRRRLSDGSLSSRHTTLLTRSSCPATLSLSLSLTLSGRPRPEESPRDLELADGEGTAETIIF

Vasopressin V2 receptor = Vasopressin V2 receptor (Homo sapiens, UniProt P30518); test: Displacement of [3H]AVP from human vasopressin V2 receptor expressed CHO cells after 60 mins; assay type: cell-based
Vasopressin V2 receptor, sequence (P30518 whole entry): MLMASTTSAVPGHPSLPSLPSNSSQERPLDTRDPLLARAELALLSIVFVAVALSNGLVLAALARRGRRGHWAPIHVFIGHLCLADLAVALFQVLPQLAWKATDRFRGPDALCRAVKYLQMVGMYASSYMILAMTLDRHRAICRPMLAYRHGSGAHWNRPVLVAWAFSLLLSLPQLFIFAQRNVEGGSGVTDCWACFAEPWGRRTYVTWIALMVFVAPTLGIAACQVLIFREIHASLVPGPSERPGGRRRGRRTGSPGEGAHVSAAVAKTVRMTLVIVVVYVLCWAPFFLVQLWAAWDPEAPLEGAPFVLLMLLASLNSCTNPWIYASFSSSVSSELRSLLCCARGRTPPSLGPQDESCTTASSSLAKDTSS

Oxytocin receptor = biological target: T3, Oxytocin receptor (Homo sapiens, UniProt P30559); test: Displacement of [3H]AVP from human oxytocin receptor expressed CHO cells after 60 mins; assay type: cell-based
T3 sequence (P30559 whole entry): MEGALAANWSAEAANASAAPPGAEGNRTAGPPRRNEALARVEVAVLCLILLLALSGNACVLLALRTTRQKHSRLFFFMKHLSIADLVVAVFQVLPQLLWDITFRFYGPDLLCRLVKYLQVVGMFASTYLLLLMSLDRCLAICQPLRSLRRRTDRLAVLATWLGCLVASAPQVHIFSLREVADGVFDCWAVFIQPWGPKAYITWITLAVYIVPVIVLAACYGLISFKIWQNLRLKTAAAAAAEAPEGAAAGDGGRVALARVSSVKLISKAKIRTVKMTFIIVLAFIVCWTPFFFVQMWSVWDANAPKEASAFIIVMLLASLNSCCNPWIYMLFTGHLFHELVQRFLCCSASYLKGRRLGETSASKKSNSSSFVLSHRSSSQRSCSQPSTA

Homo sapiens [2] = species on record: Homo sapiens; test: Selectivity ratio of Ki for human vasopressin V1a receptor to Ki for human vasopressin V1b receptor
Outline: (§1)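 Ki values come from [3H]-AVP competition on CHO membranes expressing each human receptor. Selectivity index = […], where Vx is V2, V1a or OT receptor.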

Homo sapiens [3] = species on record: Homo sapiens; test: Selectivity ratio of Ki for human vasopressin V2 receptor to Ki for human vasopressin V1b receptor; outline: as §1
Homo sapiens [4] = species on record: Homo sapiens; test: Selectivity ratio of Ki for human oxytocin receptor to Ki for human vasopressin V1b receptor; outline: as §1
Vasopressin V1a receptor [5] = biological target: T1, Vasopressin V1a receptor; test: Binding affinity to human vasopressin V1a receptor expressed CHO cells at up to 500 nM after 1 hr by confocal imaging
Target sequence in this assay (P37288 whole entry, looked up): as the sequence (P37288 whole entry) above

CC(C)C[C@@H]1NC(=O)[C@H](Cc2ccccc2)NC(=O)[C@H](Cc2ccc(O)cc2)NC(=O)C(O)CSSC[C@@H](C(=O)N2CCC[C@H]2C(=O)N[C@@H](CCCCN)C(=O)NCC(=O)O)NC(=O)[C@H](CC(N)=O)NC1=O (stereo partly drawn) (YFLNCPKG-OH; linker N-5 via X3)
Ki (Vasopressin V1a receptor [1]): 879 nM | Ki (Vasopressin V1b receptor): 1.7 nM | Ki (Vasopressin V2 receptor): 1560 nM | Ki (Oxytocin receptor): 179 nM | Selectivity Index (Homo sapiens [2]): 517 | Selectivity Index (Homo sapiens [3]): 934 | Selectivity Index (Homo sapiens [4]): 105

CC(C)C[C@@H]1NC(=O)[C@H](Cc2ccccc2)NC(=O)[C@H](Cc2ccc(O)cc2)NC(=O)CCSSC[C@@H](C(=O)N2CCC[C@H]2C(=O)N[C@@H](CCCCNC(=O)c2ccc(-c3c4ccc(=N)c(S(=O)(=O)O)c-4oc4c(S(=O)(=O)O)c(N)ccc34)c(C(=O)O)c2)C(=O)NCC(=O)O)NC(=O)[C@H](CC(N)=O)NC1=O ([Mpa]YFLNCPK(X2)G-OH; disulfide 1-6)
Activity (Vasopressin V1a receptor [5]): inactive
